Activity calls are given as the source filed them. The calls are words filed in the database; no cut-off is given here.
Assays:
LNCaP = experiment: Anticancer activity against human LNCAP cells assessed as cell viability measured after 72 hrs by MTT assay (reference value: 100 +/- 5.0 %); assay type: functional; set-up: concentration or dose not given beside the values
PC-3 [1] = experiment: Cell cycle arrest in human PC3 cells assessed as accumulation at G0/G1 phase at 3 uM measured after 48 hrs by RNase/propidium iodide staining based flow cytometry analysis (reference value: 42.59 %); assay type: functional
PC-3 [2] = experiment: Anticancer activity against human PC3 cells assessed as cell viability measured after 72 hrs by MTT assay (reference value: 100 +/- 18.8 %); assay type: functional; set-up: concentration or dose not given beside the values
PC-3 [3] = experiment: Induction of reactive oxygen species generation in human PC3 cells assessed as increase in intracellular ROS level at 3 to 10 uM incubated for 3 hrs by CM-H2DCFDA staining based fluorescence microscopy analysis; assay type: functional, cell-based
Outline: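 Approx. 1×10^5 PC-3 cells per well treated 3 h at 3 or 10 μM; medium replaced with 10 μM CM-H2DCFDA for 30 min in dark at 37 °C, nuclei counterstained Hoechst 33342 (1 μg/mL) 15 min at room temperature; fluorescence microscopy, percentage ROS-producing cells scored versus vehicle.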

MDA-MB-231 [4] = experiment: Anticancer activity against human MDA-MB-231 cells assessed as reduction in cell viability measured after 72 hrs by MTT assay; assay type: functional, cell-based; settings: MDA-MB-231, 72 h
PC-3 [5] = experiment: Induction of apoptosis in human PC3 cells assessed as upregulation of Bax expression measured after 72 hrs by Western blot analysis; assay type: functional, cell-based
Outline: (§1)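 Western blot: PC-3 seeded 1.25 × 10^5/well, exposed to 0.1–10 μM for 72 h. Lysed in 2× SDS buffer and sonicated; 20–25 μg protein run on 12% SDS gel, transferred to PVDF, blocked in 5% BSA/TBST. Primary antibodies overnight, secondary 1 h; ECL detection, β-actin loading control.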

PC-3 [6] = experiment: Upregulation of NOXA mRNA expression in human PC3 cells at 3 to 10 uM measured after 72 hrs by TRIzol dye based RT-PCR analysis; assay type: functional, cell-based
Outline: (§2)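 PC-3 cells (1.25×10^5 per well) treated 72 h at 3 or 10 μM; total RNA by TRIzol, cDNA from 2 μg; SYBR real-time PCR, 95 °C 10 min then 40 cycles 95 °C 15 s/60 °C; Ct normalised to GAPDH, relative expression by 2^-ΔΔCt; three experiments.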

PC-3 [7] = experiment: Downregulation of BCL-xL mRNA expression in human PC3 cells at 3 to 10 uM measured after 72 hrs by TRIzol dye based RT-PCR analysis; assay type: functional, cell-based
Outline: (§3)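 PC-3 (1.25 × 10^5/well) treated 72 h with 3 or 10 μM. Total RNA extracted with TRIzol; cDNA made from 2 μg RNA. SYBR qPCR: 95 °C 10 min, then 40 cycles of 95 °C/60 °C. Expression normalised to GAPDH by 2^-ΔΔCt; three experiments.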

[8] = molecular target: Peptidyl-prolyl cis-trans isomerase NIMA-interacting 1 (Homo sapiens) (UniProt Q13526); experiment: Inhibition of proteasome mediated Pin1 in human PC3 cells at 10 uM measured after 72 hrs in presence of MG132; assay type: cell-based
Peptidyl-prolyl cis-trans isomerase NIMA-interacting 1 (Homo sapiens), sequence (Q13526 whole entry): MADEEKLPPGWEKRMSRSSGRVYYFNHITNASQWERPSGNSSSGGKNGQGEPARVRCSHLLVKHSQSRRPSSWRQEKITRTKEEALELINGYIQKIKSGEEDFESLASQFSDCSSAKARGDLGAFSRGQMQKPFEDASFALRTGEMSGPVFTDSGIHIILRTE

PC-3 [9] = experiment: Antimigratory activity against human PC3 cells assessed as reduction in cell migration at 3 to 10 uM measured after 48 hrs by transwell assay; assay type: functional, cell-based
Outline: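 Transwell migration through 8.0 μm polycarbonate membranes: 40,000 PC-3 cells in serum-free medium in the upper chamber with 3 or 10 μM; RPMI-1640 with 10% FBS below. After 48 h, non-migrated cells swabbed off. Migrated cells fixed in 75% ethanol for 10 min, Hoechst stained and counted per field versus DMSO.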

PC-3 [10] = experiment: Antimetastatic activity against human PC3 cells assessed as inhibition of MMP-9 at 3 to 10 uM measured after 48 hrs by gelatin zymography; assay type: functional, cell-based
Outline: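 PC-3 monolayers scratched, then treated with 3 or 10 μM for 48 h in serum-containing medium, then 24 h in serum-free medium. Conditioned medium run non-reduced on 7.5% SDS-PAGE containing gelatin 4 mg/mL. Gel washed in 2.5% Triton X-100, incubated 24 h at 37 °C in Tris pH 7.5 with CaCl2/ZnCl2, Coomassie stained; lysis seen as clear bands.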

PC-3 [11] = experiment: Anticlonogenic activity against human PC3 cells assessed as reduction in colony formation incubated for 72 hrs supplemented with fresh medium containing measured after 15 days by colony formation assay; assay type: functional, cell-based
Outline: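 Clonogenic assay: PC-3 seeded at 500 cells/well in six-well plates, allowed to adhere overnight, then treated. Medium and compound renewed every 72 h over 15 days. Colonies fixed with 3.7% formaldehyde for 20 min, stained with 0.4% crystal violet and counted. Three experiments, each in quadruplicate, expressed as fold change versus control.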

PC-3 [12] = experiment: Cell cycle arrest in human PC3 cells assessed as accumulation at S phase at 10 uM measured after 48 hrs by RNase/propidium iodide staining based flow cytometry analysis (reference value: 22.40 %); assay type: functional
HepG2 = experiment: Anticancer activity against human HepG2 cells assessed as reduction in cell viability measured after 72 hrs by MTT assay; assay type: functional, cell-based; settings: HepG2, 72 h
PC-3 [13] = experiment: Induction of cell death in human PC3 cells measured after 72 hrs by propidium iodide staining based flow cytometry analysis; assay type: functional
Outline: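 PC-3 cells in six-well plates exposed to 3 or 10 μM for 72 h, 0.1% DMSO vehicle as control; cells harvested, PBS-washed, stained with propidium iodide (5 μg/mL) 20 min at 4 °C; percentage dead cells read by flow cytometry; t-test against vehicle.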

MDA-MB-231 [14] = experiment: Anticancer activity against human MDA-MB-231 cells assessed as cell viability measured after 72 hrs by MTT assay (reference value: 100 +/- 20.0 %); assay type: functional; set-up: concentration or dose not given beside the values
PC-3 [15] = experiment: Cell cycle arrest in human PC3 cells assessed as accumulation at S phase at 3 uM measured after 48 hrs by RNase/propidium iodide staining based flow cytometry analysis (reference value: 22.40 %); assay type: functional
A-431 = experiment: Anticancer activity against human A431 cells assessed as reduction in cell viability measured after 72 hrs by MTT assay; assay type: functional, cell-based; settings: A-431, 72 h
PC-3 [16] = experiment: Downregulation of PCNA mRNA expression in human PC3 cells at 3 to 10 uM measured after 72 hrs by TRIzol dye based RT-PCR analysis; assay type: functional, cell-based; outline: as §3
PC-3 [17] = experiment: Upregulation of p21 mRNA expression in human PC3 cells at 3 to 10 uM measured after 72 hrs by TRIzol dye based RT-PCR analysis; assay type: functional, cell-based; outline: as §2
PC-3 [18] = experiment: Induction of apoptosis in human PC3 cells assessed as decrease in pro-caspase-3 level after 72 hrs by Western blot analysis; assay type: functional, cell-based; outline: as §1
PC-3 [19] = experiment: Downregulation of cyclinB1 mRNA expression in human PC3 cells at 3 to 10 uM measured after 72 hrs by TRIzol dye based RT-PCR analysis; assay type: functional, cell-based; outline: as §3
PC-3 [20] = experiment: Induction of apoptosis in human PC3 cells assessed as down-regulation of BCL-xL expression measured after 72 hrs by Western blot analysis; assay type: functional, cell-based; outline: as §1
PC-3 [21] = experiment: Downregulation of cMyc in human PC3 cells at 3 to 10 uM measured after 72 hrs by Western blot analysis; assay type: functional, cell-based; outline: as §1
PC-3 [22] = experiment: Antiproliferative activity against human PC3 cells assessed as reduction in cell viability upto 10 uM incubated for 24 hrs by MTT assay; assay type: functional, cell-based
PC-3 [23] = experiment: Anticancer activity against human PC3 cells assessed as reduction in cell viability measured after 72 hrs by MTT assay; assay type: functional, cell-based; settings: PC-3, 72 h

## COC(=O)Cc1ccc(S[C@@H]2O[C@@H]3O[C@@]4(C)CC[C@H]5[C@H](C)CC[C@@H]([C@H]2C)[C@@]35OO4)cc1
LNCaP
  Activity: 38%
PC-3 [1]
  Activity: 54.49%
PC-3 [2]
  Activity: 28%
PC-3 [3]
  Activity: Active
MDA-MB-231 [4]
  IC50: 9.03 µM
PC-3 [5]
  Activity: Dose-dependent effect
PC-3 [6]
  Activity: Active
PC-3 [7]
  Activity: Active
[8]
  inhibition: inactive
PC-3 [9]
  Activity: Active
PC-3 [10]
  inhibition: Dose-dependent effect
PC-3 [11]
  Activity: Dose-dependent effect
PC-3 [12]
  Activity: 13.21%
HepG2
  IC50: 6.08 µM
PC-3 [13]
  Activity: Dose-dependent effect
MDA-MB-231 [14]
  Activity: 45%
PC-3 [15]
  Activity: 13.26%
A-431
  IC50: 13.3 µM
PC-3 [16]
  Activity: Active
PC-3 [17]
  Activity: Active
PC-3 [18]
  Activity: Dose-dependent effect
PC-3 [19]
  Activity: Active
PC-3 [20]
  Activity: Dose-dependent effect
PC-3 [21]
  Activity: Active
PC-3 [22]
  Activity: inactive
PC-3 [23]
  IC50: 6.13 µM

Reference: ChEMBL document CHEMBL4359825, “Synthesis of novel S-linked dihydroartemisinin derivatives and evaluation of their anticancer activity” (Eur J Med Chem, 2019)
